Results: ChEMBL document CHEMBL1143838, “Candida albicans and Candida dubliniensis respond differently to echinocandin antifungal agents in vitro” (2007)
Converted amounts (≈) assume the structure as drawn. *1 amine or outer side, *2 acyl side, *3 side chain or, on linkers, in order; H or OH if unused. Where a SMILES comes first, the peptide text is derived from it. Bridges are numbered along the chain shown (N, C = ends). [ ]: non-standard residue; d: D form. The star is where a group is joined. hTyr(3S-OH,4S-OH,3'-OSO3H) = N[C@H](C(=O)O)[C@H](O)[C@@H](O)c1ccc(O)c(OS(=O)(=O)O)c1; Orn(4R-OH,5R-OH) = O=C([C@H](C[C@@H](O)[C@@H](O)N[*:3])N[*:1])[*:2]; Pro(3S-OH,4S-Me) = C[C@H]1CN[C@H](C(=O)O)[C@H]1O; X1 = CCCCCOc1ccc(-c2cc(-c3ccc(C(=O)*)cc3)no2)cc1; Gln(3R-OH) = NC(=O)C[C@@H](O)[C@H](N)C(=O)O; Hyp = O=C(O)[C@@H]1C[C@@H](O)CN1

Columns and labels:
Format in all cases: functional
[1] = test system: Candida dubliniensis; experiment: Antifungal activity against Candida dubliniensis B71507 after 24 hrs by CLSI M27-A test
Summary of the method: (§1)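 Broth microdilution with echinocandins as aqueous doubling dilutions. Yeasts were grown overnight at 30°C in NGY and seeded at 10^3 yeasts/ml initial concentration in MOPS-buffered RPMI 1640, then incubated at 35°C for 24 h. The MIC was read visually as the lowest concentration giving a marked decrease in visible growth; paradoxical or trailing growth was noted.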

[2] = test system: Candida dubliniensis; experiment: Antifungal activity against Candida dubliniensis Leic875 after 24 hrs by CLSI M27-A test; summary of the method: as §1
[3] = test system: Candida dubliniensis; experiment: Antifungal activity against Candida dubliniensis J931021 after 24 hrs by CLSI M27-A test; summary of the method: as §1
[4] = test system: Candida albicans; experiment: Antifungal activity against Candida albicans NR4 after 24 hrs by EUCAST test
Summary of the method: (§2)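 EUCAST broth microdilution with aqueous doubling dilutions of drug. Inoculum grown overnight at 30°C in NGY, then added to MOPS-buffered RPMI 1640 with 2% glucose at an initial 10^5 yeasts/ml. Incubated 35°C for 24 h. MICs taken from triplicate spectrophotometric dose-response data as 50% and 80% growth-reduction endpoints.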

[5] = test system: Candida dubliniensis; experiment: Antifungal activity against Candida dubliniensis B71507 after 24 hrs by EUCAST test
Summary of the method: (§3)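 Yeasts were grown overnight at 30°C in NGY, then inoculated at 10^5 yeasts/ml initial concentration into MOPS-buffered RPMI 1640 with 2% glucose containing aqueous doubling dilutions of drug. Plates were held at 35°C for 24 h. MICs came from triplicate spectrophotometric dose-response data at 50% and 80% growth-reduction endpoints. Trailing meant a >100-fold gap between these endpoints; paradoxical meant regrowth ≥5% above the curve minimum.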

[6] = test system: Candida albicans; experiment: Antifungal activity against Candida albicans T32 after 24 hrs by EUCAST test; summary of the method: as §2
[7] = test system: Candida dubliniensis; experiment: Antifungal activity against Candida dubliniensis Leic875 after 24 hrs by EUCAST test; summary of the method: as §3
[8] = test system: Candida dubliniensis; experiment: Antifungal activity against Candida dubliniensis AMCC after 24 hrs by CLSI M27-A test
Summary of the method: (§4)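 CLSI M27-A broth microdilution with aqueous doubling dilutions of drug. Inoculum grown overnight at 30°C in NGY medium, then added to MOPS-buffered RPMI 1640 at an initial 10^3 yeasts/ml. Incubated 35°C for 24 h. MIC read visually as the lowest concentration giving a marked decrease in visible growth; paradoxical or trailing growth noted.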

[9] = test system: Candida albicans; experiment: Antifungal activity against Candida albicans T28 after 24 hrs by CLSI M27-A test; summary of the method: as §4
[10] = test system: Candida dubliniensis; experiment: Antifungal activity against Candida dubliniensis IK after 24 hrs by CLSI M27-A test; summary of the method: as §1
[11] = test system: Candida albicans; experiment: Antifungal activity against Candida albicans Y109 after 24 hrs by CLSI M27-A test; summary of the method: as §4
[12] = test system: Candida albicans; experiment: Antifungal activity against Candida albicans NR2 after 24 hrs by CLSI M27-A test; summary of the method: as §4
[13] = test system: Candida dubliniensis; experiment: Antifungal activity against Candida dubliniensis FS after 24 hrs by EUCAST test; summary of the method: as §3
[14] = test system: Candida dubliniensis; experiment: Antifungal activity against Candida dubliniensis SCS65875C after 24 hrs by CLSI M27-A test; summary of the method: as §1
[15] = test system: Candida albicans; experiment: Antifungal activity against Candida albicans JIMS146204 after 24 hrs by CLSI M27-A test; summary of the method: as §4
[16] = test system: Candida dubliniensis; experiment: Antifungal activity against Candida dubliniensis 910Aa after 24 hrs by EUCAST test; summary of the method: as §2
[17] = test system: Candida dubliniensis; experiment: Antifungal activity against Candida dubliniensis 75/043 after 24 hrs by CLSI M27-A test; summary of the method: as §4
[18] = test system: Candida dubliniensis; experiment: Antifungal activity against Candida dubliniensis 81/060 after 24 hrs by EUCAST test; summary of the method: as §2
[19] = test system: Candida dubliniensis; experiment: Antifungal activity against Candida dubliniensis ST after 24 hrs by EUCAST test; summary of the method: as §3
[20] = test system: Candida albicans; experiment: Antifungal activity against Candida albicans SC5314 after 24 hrs by CLSI M27-A test; conditions: SC5314, 24 h; summary of the method: as §4
[21] = test system: Candida parapsilosis; experiment: Antifungal activity against Candida parapsilosis ATCC 22019 after 24 hrs by EUCAST test; conditions: Lodderomyces parapsilosis, ATCC 22019, 24 h; summary of the method: as §3
[22] = test system: Candida albicans; experiment: Antifungal activity against Candida albicans JIMS132203 after 24 hrs by EUCAST test; summary of the method: as §2
[23] = test system: Candida albicans; experiment: Antifungal activity against Candida albicans T25 after 24 hrs by EUCAST test; summary of the method: as §2
[24] = test system: Candida dubliniensis; experiment: Antifungal activity against Candida dubliniensis SCS59662 after 24 hrs by EUCAST test; summary of the method: as §3
[25] = test system: Candida albicans; experiment: Antifungal activity against Candida albicans B06-341 after 24 hrs by EUCAST test; summary of the method: as §2
[26] = test system: Candida dubliniensis; experiment: Antifungal activity against Candida dubliniensis ST after 24 hrs by CLSI M27-A test; summary of the method: as §1
[27] = test system: Candida dubliniensis; experiment: Antifungal activity against Candida dubliniensis SCS17154969-2 after 24 hrs by CLSI M27-A test; summary of the method: as §1
[28] = test system: Candida dubliniensis; experiment: Antifungal activity against Candida dubliniensis AMCC after 24 hrs by EUCAST test; summary of the method: as §2
[29] = test system: Candida dubliniensis; experiment: Antifungal activity against Candida dubliniensis J930936 after 24 hrs by EUCAST test; summary of the method: as §3
[30] = test system: Candida albicans; experiment: Antifungal activity against Candida albicans NCPF6525 after 24 hrs by EUCAST test; summary of the method: as §2
[31] = test system: Candida albicans; experiment: Antifungal activity against Candida albicans NCPF6525 after 24 hrs by CLSI M27-A test; summary of the method: as §4
[32] = test system: Candida albicans; experiment: Antifungal activity against Candida albicans NR2 after 24 hrs by EUCAST test; summary of the method: as §2
[33] = test system: Candida dubliniensis; experiment: Antifungal activity against Candida dubliniensis Leic952 after 24 hrs by CLSI M27-A test; summary of the method: as §1
[34] = test system: Candida dubliniensis; experiment: Antifungal activity against Candida dubliniensis FS after 24 hrs by CLSI M27-A test; summary of the method: as §1
[35] = test system: Candida albicans; experiment: Antifungal activity against Candida albicans JIMS132203 after 24 hrs by CLSI M27-A test; summary of the method: as §4
[36] = test system: Candida albicans; experiment: Antifungal activity against Candida albicans Y109 after 24 hrs by EUCAST test; summary of the method: as §2
[37] = test system: Candida albicans; experiment: Antifungal activity against Candida albicans CAI4RI after 24 hrs by EUCAST test; summary of the method: as §2
[38] = test system: Candida dubliniensis; experiment: Antifungal activity against Candida dubliniensis 90/033 after 24 hrs by EUCAST test; summary of the method: as §2
[39] = test system: Candida dubliniensis; experiment: Antifungal activity against Candida dubliniensis Leic952 after 24 hrs by EUCAST test; summary of the method: as §3
[40] = test system: Candida albicans; experiment: Antifungal activity against Candida albicans JIMS101103 after 24 hrs by EUCAST test; summary of the method: as §2
[41] = test system: Candida dubliniensis; experiment: Antifungal activity against Candida dubliniensis KR after 24 hrs by EUCAST test; summary of the method: as §3
[42] = test system: Candida albicans; experiment: Antifungal activity against Candida albicans NR3 after 24 hrs by CLSI M27-A test; summary of the method: as §4
[43] = test system: Candida albicans; experiment: Antifungal activity against Candida albicans NR3 after 24 hrs by EUCAST test; summary of the method: as §2
[44] = test system: Candida albicans; experiment: Antifungal activity against Candida albicans SCS68858 after 24 hrs by CLSI M27-A test; summary of the method: as §4
[45] = test system: Candida dubliniensis; experiment: Antifungal activity against Candida dubliniensis IK after 24 hrs by EUCAST test; summary of the method: as §3
[46] = test system: Candida albicans; experiment: Antifungal activity against Candida albicans SCS68858 after 24 hrs by EUCAST test; summary of the method: as §2
[47] = test system: Candida dubliniensis; experiment: Antifungal activity against Candida dubliniensis 75/043 after 24 hrs by EUCAST test; summary of the method: as §2
[48] = test system: Candida dubliniensis; experiment: Antifungal activity against Candida dubliniensis SCS17154969-1 after 24 hrs by CLSI M27-A test; summary of the method: as §1

MIC50 [1]: ≤ 0.032 µg/mL
MIC50 [2]: ≤ 0.032 µg/mL
MIC50 [3]: ≤ 0.032 µg/mL
MIC50 [4]: 0.5 µg/mL (≈ 0.394 µM)
MIC50 [5]: 0.063 µg/mL (≈ 0.0496 µM)
MIC50 [6]: ≤ 0.032 µg/mL
MIC50 [7]: ≤ 0.032 µg/mL
MIC50 [8]: ≤ 0.032 µg/mL
MIC50 [9]: ≤ 0.032 µg/mL
MIC50 [10]: ≤ 0.032 µg/mL
MIC50 [11]: 0.25 µg/mL (≈ 0.197 µM)
MIC50 [12]: 0.25 µg/mL (≈ 0.197 µM)
MIC50 [13]: 0.063 µg/mL (≈ 0.0496 µM)
MIC50 [14]: ≤ 0.032 µg/mL
MIC50 [15]: ≤ 0.032 µg/mL
MIC50 [16]: ≤ 0.032 µg/mL
MIC50 [17]: ≤ 0.032 µg/mL
MIC50 [18]: ≤ 0.032 µg/mL
MIC50 [19]: 0.063 µg/mL (≈ 0.0496 µM)
MIC50 [20]: ≤ 0.032 µg/mL
MIC50 [21]: 0.5 µg/mL (≈ 0.394 µM)
MIC50 [22]: ≤ 0.032 µg/mL
MIC50 [23]: 1 µg/mL (≈ 0.787 µM)
MIC50 [24]: ≤ 0.032 µg/mL
MIC50 [25]: ≤ 0.032 µg/mL
MIC50 [26]: ≤ 0.032 µg/mL
MIC50 [27]: ≤ 0.032 µg/mL
MIC50 [28]: ≤ 0.032 µg/mL
MIC50 [29]: ≤ 0.032 µg/mL
MIC50 [30]: ≤ 0.032 µg/mL
MIC50 [31]: ≤ 0.032 µg/mL
MIC50 [32]: 0.5 µg/mL (≈ 0.394 µM)
MIC50 [33]: ≤ 0.032 µg/mL
MIC50 [34]: ≤ 0.032 µg/mL
MIC50 [35]: ≤ 0.032 µg/mL
MIC50 [36]: 0.25 µg/mL (≈ 0.197 µM)
MIC50 [37]: 0.5 µg/mL (≈ 0.394 µM)
MIC50 [38]: 0.063 µg/mL (≈ 0.0496 µM)
MIC50 [39]: 0.063 µg/mL (≈ 0.0496 µM)
MIC50 [40]: ≤ 0.032 µg/mL
MIC50 [41]: ≤ 0.032 µg/mL
MIC50 [42]: 1 µg/mL (≈ 0.787 µM)
MIC50 [43]: 2 µg/mL (≈ 1.57 µM)
MIC50 [44]: ≤ 0.032 µg/mL
MIC50 [45]: ≤ 0.032 µg/mL
MIC50 [46]: ≤ 0.032 µg/mL
MIC50 [47]: ≤ 0.032 µg/mL
MIC50 [48]: ≤ 0.032 µg/mL
SMILES: CCCCCOc1ccc(-c2cc(-c3ccc(C(=O)N[C@H]4C[C@@H](O)[C@@H](O)NC(=O)[C@@H]5[C@@H](O)[C@@H](C)CN5C(=O)[C@H]([C@H](O)CC(N)=O)NC(=O)[C@H]([C@H](O)[C@@H](O)c5ccc(O)c(OS(=O)(=O)O)c5)NC(=O)[C@@H]5C[C@@H](O)CN5C(=O)[C@H]([C@@H](C)O)NC4=O)cc3)no2)cc1 [MICAFUNGIN] (X1-[Orn(4R-OH,5R-OH)]T[Hyp][hTyr(3S-OH,4S-OH,3'-OSO3H)][Gln(3R-OH)][Pro(3S-OH,4S-Me)]; lactam 1-C)
